Measurements: PMC3447998 (Biochemistry, 2012)
Entries after “also recorded” stand apart in the source; their conditions may differ. Each block holds one compound with its values, some of them ahead of it. Where a SMILES comes first, the peptide text is derived from it. Where no end group is shown, it is not given here. The star is where a group is joined. X2 = C[N+](C)(C)[C@@H](CO)C(=O)*; X1 = C[N+]1(C)CCC[C@H]1C(=O)*

Key:
[1] = target: T1, recombinant human NRMT (Homo sapiens, UniProt Q9BV86); assay: Isothermal titration calorimetry; type: binding; settings: 25°C, pH 8.0; for binding to recombinant human NRMT (in words): 10 residue RCC1 N-terminal peptides
T1 sequence (Q9BV86 1-223): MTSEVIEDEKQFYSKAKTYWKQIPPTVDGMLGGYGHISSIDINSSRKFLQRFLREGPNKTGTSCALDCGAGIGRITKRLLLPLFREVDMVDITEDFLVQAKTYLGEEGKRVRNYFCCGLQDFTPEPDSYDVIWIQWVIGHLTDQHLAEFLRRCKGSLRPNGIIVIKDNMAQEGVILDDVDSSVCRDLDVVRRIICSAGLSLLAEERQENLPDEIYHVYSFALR
Summary of the method: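 Recombinant NRMT was dialyzed overnight at 4°C against 50 mM Tris, 50 mM potassium acetate, pH 8.0. Ten-residue RCC1 N-terminal peptides, unmodified or N-methylated, were dissolved in the same buffer. At 25°C, 100 µM enzyme was titrated with 800–1000 µM peptide, and binding curves were fitted.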

[2] = system: recombinant NRMT (SPK-RCC1 substrate); assay: In vitro product inhibition assay, SPK-RCC1 substrate; type: biochemical; settings: increasing concentrations of product peptide; n=2
Summary of the method: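 Recombinant NRMT methylated RCC1 protein substrates bearing SPK or PPK N-termini in vitro. Increasing concentrations of N-trimethylated SPK or N-dimethylated PPK RCC1 product peptides were present. The read-out was N-terminal methylation of the substrate protein, normalized to the lowest product-peptide condition.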

[3] = system: N-terminus of protein; settings: yeast and mammals; ref [24],[25]; cited from earlier work
[4] = system: endogenous NRMT (293LT cells); assay: Co-precipitation of endogenous NRMT with FLAG-tagged substrate proteins; type: binding; settings: C-terminally FLAG-tagged protein expressed in 293LT cells
Summary of the method: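 C-terminally FLAG-tagged RCC1 or VRK2 expressed in 293LT cells, immunoprecipitated with anti-FLAG, and run on 10% polyacrylamide gel with Coomassie staining. On-bead material washed 3× with 100 mM ammonium bicarbonate (pH 8.0), then reduced, carbamidomethylated and digested with endoproteinase Glu-C (enzyme:protein 1:20). Peptides acidified to pH 3.5 and analysed by nano-LC-MS on C18 capillary columns.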

Compound: CC[C@H](C)[C@H](NC(=O)[C@H](CCCNC(=N)N)NC(=O)[C@H](CCCCN)NC(=O)[C@@H]1CCCN1C(=O)[C@@H]1CCC[N+]1(C)C)C(=O)N[C@@H](C)C(=O)N[C@@H](CCCCN)C(=O)N[C@@H](CCCNC(=N)N)C(=O)N[C@@H](CCCNC(=N)N)C(=O)N[C@@H](CO)C(=O)O [me2PPKRIAKRRS] (X1-PKRIAKRRS-OH; C-terminus assumed)
- binding to recombinant human NRMT (in words) [1]: bound to recombinant human NRMT with high affinity
- concentration of efficient inhibition of N-terminal methylation of SPK-RCC1 [2]: 1.3 µM

Compound: CC[C@H](C)[C@H](NC(=O)[C@H](CCCNC(=N)N)NC(=O)[C@H](CCCCN)NC(=O)[C@@H]1CCCN1C(=O)[C@H](CO)[N+](C)(C)C)C(=O)N[C@@H](C)C(=O)N[C@@H](CCCCN)C(=O)N[C@@H](CCCNC(=N)N)C(=O)N[C@@H](CCCNC(=N)N)C(=O)N[C@@H](CO)C(=O)O [me3SPKRIAKRRS] (X2-PKRIAKRRS-OH; C-terminus assumed)
- binding to recombinant human NRMT (in words) [1]: bound to recombinant human NRMT with high affinity
- concentration of efficient inhibition of N-terminal methylation of SPK-RCC1 [2]: 1.3 µM

- Kd ([1]; Kd, bi-phasic titration curve, second phase): 136 nM
Compound: PPKRIAKRRS [PPKRIAKRRS]

Compound: PPQRIAKRRS
- binding to recombinant human NRMT (in words) [1]: very low affinity binding (in mM range, data not shown)

Compound: PWP1: protein with MNR-N-terminus
- N-terminal acetylation reported (in words) [3]: reported to be N-terminally acetylated

Compound: SPQRIAKRRS
- binding to recombinant human NRMT (in words) [1]: very low affinity binding (in mM range, data not shown)

Compound: VRK2-FLAG: FLAG-tagged VRK2, possesses a P-P-K motif
- capture / co-precipitation of endogenous NRMT (in words) [4]: efficiently captured endogenous NRMT
- capture / co-precipitation of endogenous NRMT (in words) ([4]; listed as VRK2): captured more NRMT than the RCC1; also recorded: NRMT is co-precipitated
